# Laboratory results from ChEMBL document CHEMBL2029208 (Bioorg Med Chem, 2012).
# Activity calls are given as the source filed them. No cut-off for these calls is given here.
# Key:
# [1] = test system: Mycobacterium tuberculosis; assay: microbe, parasite or virus in culture; assay type: functional; conditions: H37Ra
# [2] = test system: Mycobacterium tuberculosis; assay: Antimycobacterial activity against Mycobacterium tuberculosis H37Ra at 10 uM; assay type: functional, organism-based
# [3] = target: T1, Bifunctional epoxide hydrolase 2 (Homo sapiens, UniProt P34913);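 note: recombinant enzyme with CMNPC substrate, fluorescence readout of 6-methoxy-2-naphthaldehyde formed over a 10 min reaction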
# T1 sequence (P34913 whole entry): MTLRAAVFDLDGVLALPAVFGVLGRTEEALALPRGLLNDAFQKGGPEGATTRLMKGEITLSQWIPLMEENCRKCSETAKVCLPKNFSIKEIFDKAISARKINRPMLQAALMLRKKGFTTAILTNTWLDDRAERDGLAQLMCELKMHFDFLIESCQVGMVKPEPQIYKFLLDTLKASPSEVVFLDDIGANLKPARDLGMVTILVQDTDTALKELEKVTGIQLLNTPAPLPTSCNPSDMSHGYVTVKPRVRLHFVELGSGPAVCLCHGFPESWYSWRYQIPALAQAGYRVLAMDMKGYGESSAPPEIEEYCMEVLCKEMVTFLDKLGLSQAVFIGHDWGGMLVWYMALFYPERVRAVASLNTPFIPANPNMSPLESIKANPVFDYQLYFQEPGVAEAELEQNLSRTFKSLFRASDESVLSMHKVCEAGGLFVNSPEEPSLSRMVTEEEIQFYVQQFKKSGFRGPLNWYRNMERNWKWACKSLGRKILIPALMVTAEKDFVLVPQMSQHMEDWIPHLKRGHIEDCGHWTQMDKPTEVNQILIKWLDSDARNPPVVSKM
# [4] = test system: Mycobacterium tuberculosis; assay: Inhibition of Mycobacterium tuberculosis epoxide hydrolase E expressed in Escherichia coli BL21AI cells using cyano(6-methoxy-2-napthalenyl)methyl[(2,3)-3-phenyloxiranyl] methyl ester carbonate as substrate at 10 nM preincubated for 10 mins before substrate addition measured after 30 mins by spectrofluorometric analysis
# [5] = mycobacterium tuberculosis h37ra, cytosol, 5 µM
# [6] = test system: Mycobacterium tuberculosis; assay: Antimycobacterial activity against Mycobacterium tuberculosis H37Ra infected in gamma interferon-knockout mouse assessed as reduction in lung CFU load at 150 mg/kg, po BID dosage beginning at 15 post infection for 9 days (reference value: 8.86 +/- 0.02 log10CFU); assay type: functional
# [7] = test system: Mycobacterium tuberculosis; assay: Antimycobacterial activity against Mycobacterium tuberculosis H37Ra infected in gamma interferon-knockout mouse assessed as reduction in spleen CFU load at 150 mg/kg, po BID dosage beginning at 15 post infection for 9 days (reference value: 7.30 +/- 0.09 log10CFU); assay type: functional
# [8] = Drug uptake in mouse serum at 140 mg/kg, po administered in 30% Captisol measured after 2 hrs by LC-MS/MS analysis; assay type: ADME, organism-based; parameters: dose 140 mg/kg, route oral; conditions: read-out: Drug uptake
# Method in brief: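 Non-genetically modified mice were dosed at 140 mg/kg in 30% Captisol by gavage. Blood was clotted for at least 1 h and spun at ~3000g for 15 min, and serum was frozen at −70°C. Serum was diluted 4:1 with methanol containing warfarin (final 5 μM) as internal standard and centrifuged. Samples were quantified by LC/MS against a 7-point calibration curve.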
# [9] = test system: Mycobacterium tuberculosis; assay: Antimycobacterial activity against Mycobacterium tuberculosis H37Ra infected in gamma interferon-knockout mouse assessed as reduction in lung CFU load at 25 mg/kg, po BID dosage beginning at 15 post infection for 9 days (reference value: 8.86 +/- 0.02 log10CFU); assay type: functional
# [10] = test system: Mycobacterium tuberculosis; assay: Antimycobacterial activity against Mycobacterium tuberculosis H37Ra infected in gamma interferon-knockout mouse assessed as reduction in spleen CFU load at 25 mg/kg, po BID dosage beginning at 15 post infection for 9 days (reference value: 7.30 +/- 0.09 log10CFU); assay type: functional
Structure (SMILES),MIC [1] [µg/mL],IC50 [3] [nM],also measured
COC(=O)c1cccc(O[C@H]2CC[C@@H](NC(=O)NC34CC5CC(CC(C5)C3)C4)CC2)c1,> 85,2.5,Activity [2]: inactive
O=C(Nc1ccc(OCCCN2CCOCC2)cc1)NC12CC3CC(CC(C3)C1)C2,> 17,–,inhibition [4]: 19%; Drug uptake [5]: 103 ng
COC(=O)c1ccc(NC(=O)NC2CCCCCC2)cc1,3.63,12.3,Activity [2]: inactive
O=C(NC12CC3CC(CC(C3)C1)C2)N[C@H]1CC[C@H](Oc2ccc(C(=O)O)cc2)CC1,21,–,Activity [2]: inactive
COC(=O)c1ccc(NC(=O)NC23CC4CC(CC(C4)C2)C3)cc1O,1.1,–,Activity [2]: inactive; log10cfu [6]: 8.77; log10cfu [7]: 7.31; concentration at 2 h [8]: 3000 nM
CCCC(C)OCCOCCOCCCCCNC(=O)NC12CC3CC(CC(C3)C1)C2 (stereo not drawn),> 91,6.2,–
O=C(Nc1ccc(I)cc1)NC12CC3CC(CC(C3)C1)C2,0.6,0.5,–
CCOC(=O)C(F)(F)Oc1ccc(NC(=O)NC23CC4CC(CC(C4)C2)C3)cc1,1.28,0.8,–
CCCCCO[C@H]1CC[C@H](NC(=O)NC23CC4CC(CC(C4)C2)C3)CC1,25,–,inhibition [4]: 93%; Drug uptake [5]: 128 ng
CCOCCOCCOc1ccc(C(OC(=O)CCCNC(=O)NC23CC4CC(CC(C4)C2)C3)c2ccccc2)cc1 (stereo not drawn),> 116,5.1,–
O=C(Nc1cccc(OC(F)F)c1)NC12CC3CC(CC(C3)C1)C2,0.8,2.6,–
O=C(Nc1cccc(C(=O)NCCCN2CCOCC2)c1)NC12CC3CC(CC(C3)C1)C2,> 33,57.9,–
O=C(NC1CCCC(C(=O)N2CCOCC2)C1)NC12CC3CC(CC(C3)C1)C2 (stereo not drawn),> 81,8.2,–
O=C(Nc1cccc(C(F)(F)F)c1)NC12CC3CC(CC(C3)C1)C2,0.8,2.4,–
O=C(Nc1cccc(C(=O)O)c1)NC12CC3CC(CC(C3)C1)C2,7.8,–,Activity [2]: Active
CCOC(=O)c1ccc(O[C@H]2CC[C@@H](NC(=O)NC34CC5CC(CC(C5)C3)C4)CC2)cc1,8.3,1.6,–
COC(=O)c1ccc(NC(=O)NC2C3CC4CC(C3)CC2C4)cc1O (stereo not drawn),0.1,–,log10cfu [6]: 8.74; log10cfu [7]: 7.33
O=C(NCCCCCOCCN1CCOCC1)NC12CC3CC(CC(C3)C1)C2,> 79,2.3,–
O=C(NC1CCCC(C(=O)N2CCC(N3CCOCC3)CC2)C1)NC12CC3CC(CC(C3)C1)C2 (stereo not drawn),> 95,6.1,–
O=C(Nc1cccc(OC(F)(F)F)c1)NC12CC3CC(CC(C3)C1)C2,0.2,3.1,–
O=C(Nc1ccc(Oc2ccccc2)cc1)NC12CC3CC(CC(C3)C1)C2,0.1,0.5,–
COC(=O)Cc1ccc(NC(=O)NC23CC4CC(CC(C4)C2)C3)cc1,2.1,4.4,–
O=C(Nc1ccc(OCCOCCOCC(F)(F)F)cc1)NC12CC3CC(CC(C3)C1)C2,11,3.3,–
O=C(Nc1ccc(F)c(F)c1F)NC1C2CC3CC(C2)CC1C3 (stereo not drawn),–,–,inhibition [4]: 68%

Structure (SMILES),MIC [1] [µg/mL],IC50 [3] [nM],also measured
O=C(Nc1ccc(Cl)c(Cl)c1)Nc1ccc(Cl)c(Cl)c1,2.19,28.1,–
O=C(Nc1ccc(N2CCOCC2)cc1)NC12CC3CC(CC(C3)C1)C2,18,5.2,–
O=C(Nc1ccc(C(F)(F)F)cc1)Nc1ccc(C(F)(F)F)cc1,2.18,15,–
O=C(NCC1CCCCC1)Nc1cccc(Cl)c1,1.67,2.6,–
O=C(NCCCc1ccccc1)NC12CC3CC(CC(C3)C1)C2,0.7,1,–
C=C(CCCNC(=O)NC12CC3CC(CC(C3)C1)C2)OCCOCCOCC,> 79,67,–
COCCOCCCCCNC(=O)NC12CC3CC(CC(C3)C1)C2,68,12.1,–
CC(C)OCCOCCOCCCCCNC(=O)NC12CC3CC(CC(C3)C1)C2,21,4.1,–
CCCCCCc1ccc(NC(=O)NC2CCCCC2)cc1,1.89,1.8,–
COC(=O)CCc1ccc(NC(=O)NC23CC4CC(CC(C4)C2)C3)cc1,2.2,2,–
O=C(Nc1cccc(C(=O)NCC2CN(Cc3ccccc3)CCO2)c1)NC12CC3CC(CC(C3)C1)C2 (stereo not drawn),> 101,13.6,–
NNC(=O)c1ccncc1 [ISONIAZID],0.08,–,log10cfu [9]: 5.41; log10cfu [10]: 3.63
CC(C)c1ccc(NC(=O)NCC2CCCCC2)cc1,1.72,1.1,–
O=C(NCCCN1CCOCC1)NC12CC3CC(CC(C3)C1)C2,> 64,610,–
O=C(NC12CC3CC(CC(C3)C1)C2)N[C@H]1CC[C@H](OC(=O)c2ccccc2)CC1,> 79,1,Activity [2]: inactive
O=C(Nc1cccc(OC(F)(F)C(F)F)c1)NC12CC3CC(CC(C3)C1)C2,1.4,1.5,–
O=C(Nc1ccc(CC(=O)c2ccccc2)cc1)NC12CC3CC(CC(C3)C1)C2,2.43,4.7,–
C=CCO[C@H]1CC[C@@H](NC(=O)NC23CC4CC(CC(C4)C2)C3)CC1,> 66,1.3,–
O=C(NC12CC3CC(CC(C3)C1)C2)N[C@H]1CC[C@H](Oc2ccc(C(F)(F)F)cn2)CC1,> 88,4.8,–
CC(=O)c1ccc(NC(=O)NC23CC4CC(CC(C4)C2)C3)cc1,2,6.3,–
O=C(Nc1ccc(O)c(Cl)c1)NC12CC3CC(CC(C3)C1)C2,2,5.1,–
COCC(=O)c1ccc(O[C@H]2CC[C@@H](NC(=O)NC34CC5CC(CC(C5)C3)C4)CC2)cc1,5.51,3.8,–
O=C(Nc1ccc(OC(F)(F)F)cc1)Nc1ccc(OC(F)(F)F)cc1,4.75,9.6,–
